pIC50: −log10 of the molar value.
Legend:
[1] = tested on: Mus musculus; test: Number of survivors after 11 days at a dose of 8.9 mg/Kg tested in 6 mice; assay type: functional
In short: (§1)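 MX-1 human mammary carcinoma xenograft implanted under the renal capsule of mice. The study was run at the National Cancer Institute following the procedures of NIH Publication No. 84-2635. Average tumor weight was recorded at the start and end of treatment, and survivors were counted after 11 days. Dosed groups were compared with an untreated control group.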

[2] = tested on: Mus musculus; test: Initial average tumor weight was measured in mice induced with human mammary carcinoma at a dose of 13 mg/Kg; assay type: functional
In short: (§2)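 MX-1 human mammary carcinoma xenograft implanted under the renal capsule in mice. Study run at the National Cancer Institute following NIH Publication No. 84-2635. Tumor weights recorded at the start and at the end. Survivors counted after 11 days. %T/C = (Δ tumor weight treated/Δ tumor weight control) × 100 where the tumor grows, and (Δ tumor weight treated/initial control tumor weight) × 100 where it regresses.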

[3] = tested on: Mus musculus; test: Final average tumor weight was measured in mice induced with human mammary carcinoma at a dose of 20 mg/Kg; assay type: functional; in short: as §2
[4] = tested on: B16; test: Concentration required to inhibit the proliferation of B16 melanoma cells was determined; assay type: functional, cell-based; conditions: Mus musculus
[5] = tested on: Mus musculus; test: Tumor growth or regression measured as Percent treated by control at a dose of 13 mg/Kg to mice with MX-1 xenograft; CR refers to complete remission or when the tumor is no longer detectable; assay type: functional, organism-based; in short: as §2
[6] = tested on: Mus musculus; test: Initial average tumor weight was measured in mice induced with human mammary carcinoma at a dose of 5.9 mg/Kg; assay type: functional; in short: as §2
[7] = tested on: Mus musculus; test: Initial average tumor weight was measured in mice induced with human mammary carcinoma at a dose of 20 mg/Kg; assay type: functional; in short: as §2
[8] = tested on: Mus musculus; test: Initial average tumor weight was measured in mice induced with human mammary carcinoma at a dose of 30 mg/kg; assay type: functional; in short: as §2
[9] = tested on: Mus musculus; test: Final average tumor weight was measured in mice induced with human mammary carcinoma at a dose of 30 mg/kg; assay type: functional; in short: as §2
[10] = tested on: Mus musculus; test: Number of survivors after 11 days at a dose of 30 mg/kg tested in 6 mice; assay type: functional; in short: as §1
[11] = tested on: Mus musculus; test: Tumor growth or regression measured as Percent treated by control at a dose of 20 mg/Kg to mice with MX-1 xenograft; CR refers to complete remission or when the tumor is no longer detectable; assay type: functional, organism-based; in short: as §2
[12] = tested on: Mus musculus; test: Tumor growth or regression measured as Percent treated by control at a dose of 30 mg/Kg to mice with MX-1 xenograft; Tox refers to toxicity or when < 65% of the animals survive the test; assay type: functional, organism-based; in short: as §2
[13] = tested on: B16; test: Relative effect on B16 melanoma cell proliferation was determined [IC50 (taxol)/IC50 (derivative)]; assay type: functional, Mus musculus
[14] = tested on: Mus musculus; test: Final average tumor weight was measured in mice induced with human mammary carcinoma at a dose of 5.9 mg/Kg; assay type: functional; in short: as §2
[15] = tested on: Mus musculus; test: Initial average tumor weight was measured in mice induced with human mammary carcinoma at a dose of 8.9 mg/Kg; assay type: functional; in short: as §2
[16] = tested on: Mus musculus; test: Tumor growth or regression measured as Percent treated by control at a dose of 8.9 mg/kg to mice with MX-1 xenograft; assay type: functional
In short: (§3)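 Subrenal capsule human mammary carcinoma (MX-1) xenograft in mice, run at the National Cancer Institute by NIH Publication No. 84-2635 procedures. Initial and final average tumor weights recorded, with survivors counted after 11 days. %T/C is (Δ tumor weight treated/Δ tumor weight controls)×100 for growing tumors. For regressing tumors it is (Δ tumor weight treated/initial control tumor weight)×100.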

[17] = tested on: B16; test: Percentage change in cell number of B16 melanoma cells treated with 10e-5 M dose; assay type: functional, Mus musculus
In short: (§4)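 B16 melanoma cells exposed to 10⁻⁵ or 10⁻⁶ M compound for 8 h, then rinsed three times with fresh medium. Cells then grown in drug-free medium for 48 h and counted. Result given as percent change relative to the cell number at time zero. Controls are the average of three experiments.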

[18] = tested on: Mus musculus; test: Number of survivors after 11 days at a dose of 5.9 mg/Kg tested in 6 mice; assay type: functional; in short: as §1
[19] = tested on: Mus musculus; test: Final average tumor weight was measured in mice induced with human mammary carcinoma at a dose of 8.9 mg/Kg; assay type: functional; in short: as §2
[20] = tested on: Mus musculus; test: Antitumor activity of taxoland the derivative against mammary carcinoma xenograft in mice; assay type: functional; in short: as §2
[21] = species: Bos taurus; test: Relative effect on microtubular assembly (Tubulin polymerized by derivative/tubulin polymerized by taxol); assay type: functional
In short: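 Bovine brain tubulin, purified from microtubule-associated proteins by phosphocellulose chromatography, used at 10 μM. Turbidity followed at 350 nm. Polymer pelleted at 200000g, 37 °C, 4 min, depolymerized on ice, and protein measured by Bradford.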

[22] = tested on: B16; test: Percentage change in cell number of B16 melanoma cells treated with 10e-6 M dose; assay type: functional, Mus musculus; in short: as §4
[23] = tested on: Mus musculus; test: Number of survivors after 11 days at a dose of 20 mg/Kg tested in 6 mice; assay type: functional; in short: as §1
[24] = tested on: Mus musculus; test: final average tumor weight was measured in mice induced with human mammary carcinoma at a dose of 13 mg/Kg; assay type: functional; in short: as §3
[25] = tested on: Mus musculus; test: Number of survivors after 11 days at a dose of 13 mg/Kg tested in 6 mice; assay type: functional; in short: as §1
[26] = tested on: Mus musculus; test: Tumor growth or regression measured as Percent treated by control at a dose of 5.9 mg/Kg to mice with MX-1 xenograft; assay type: functional; in short: as §3
[27] = Solubility in water; assay type: physicochemical; conditions: read-out: S

In the case of CC(=O)O[C@H]1C(=O)[C@@]2(C)[C@H]([C@H](OC(=O)c3ccccc3)[C@]3(O)C[C@H](OC(=O)[C@H](OC(=O)CN(C)C)[C@@H](NC(=O)c4ccccc4)c4ccccc4)C(C)=C1C3(C)C)[C@]1(OC(C)=O)CO[C@@H]1C[C@@H]2O.CS(=O)(=O)O, the No. of survivors [1] was 5, the “Initial average tumor weight” value [2] was 0.64 mg and the “Final average tumor weight” value [3] was 0 mg. The pIC50 [4] was 7.68, the T/C [5] was “Complete remission” and the “Initial average tumor weight” value [6] was 0.61 mg. The “Initial average tumor weight” value [7] was 0.56 mg, the “Initial average tumor weight” value [8] was 0.68 mg and the “Final average tumor weight” value [9] was 0 mg. For the same molecule, the No. of survivors [10] was 1, the T/C [11] was “Complete remission” and the T/C [12] was “Toxic”. The Relative effect [13] was 0.9, the “Final average tumor weight” value [14] was 0.13 mg and the “Initial average tumor weight” value [15] was 0.77 mg. For the same molecule, the T/C [16] was -53%, the “Change in cell number” value [17] was 84% and the No. of survivors [18] was 6. The “Final average tumor weight” value [19] was 0.36 mg, the Relative antitumor activity [20] was 2 and the Relative effect [21] was 0.25. The “Change in cell number” value [22] was 261%, the No. of survivors [23] was 4 and the “Final average tumor weight” value [24] was 0 mg. The No. of survivors [25] was 4, the T/C [26] was -78% and the solubility [27] was 4.83 mM.

Reference: ChEMBL document CHEMBL1126013, “Synthesis and evaluation of some water-soluble prodrugs and derivatives of taxol with antitumor activity” (J Med Chem, 1992)
